An excerpt weighted towards active compounds, which were near 2.6% of everything screened.
HTRA1 inhibitor: blocks human HTRA1 serine peptidase. Q92743. recombinant HTRA1, FP-rhodamine activity-based probe, fluorescence polarization. inhibition, % at 5.96 µM. hit rate 0.5% among 340,000. AID 504803; in the data active = inhibition above about 36%;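 also: 0% = enzyme with DMSO and 100% = wells lacking enzyme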
ABHD4 inh: inhibitors of mouse ABHD4; Q8VD66; purified mABHD4, FP-Rh probe fluorescence polarization; inhibition, % at 8.92 µM; hit rate 0.54% among 370,000;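 active = inhibition exceeding the mean over every tested compound plus 3 SD, cut at about 30% in these data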;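 also: 0% = plate median of compound wells and 100% = S159A mutant with DMSO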
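Material: mouse ABHD4 enzyme, wild type; Benchmarks: S159A mutant high control, sample median low control; Buffer or medium: HEPES pH 7.0, NaCl, Pluronic buffer; Signal: fluorescence polarization; Read-out: percent inhibition of probe binding, normalized to plate controls; Timing: pre-incubation 45 min, probe exposure 60 min, at 25 °C; Dosing: 8.92 µM, single dose.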
PRMT1 FP inh: inhibitors of human PRMT1; Q99873; recombinant PRMT1, activity-based probe fluorescence polarization; inhibition, % at 2.79 µM; hit rate 1.3% among 370,000; AID 652257;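 active = inhibition above about 21% made by adding two undisclosed values, limit read from the data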
Target sequence (Q99873 whole entry, looked up): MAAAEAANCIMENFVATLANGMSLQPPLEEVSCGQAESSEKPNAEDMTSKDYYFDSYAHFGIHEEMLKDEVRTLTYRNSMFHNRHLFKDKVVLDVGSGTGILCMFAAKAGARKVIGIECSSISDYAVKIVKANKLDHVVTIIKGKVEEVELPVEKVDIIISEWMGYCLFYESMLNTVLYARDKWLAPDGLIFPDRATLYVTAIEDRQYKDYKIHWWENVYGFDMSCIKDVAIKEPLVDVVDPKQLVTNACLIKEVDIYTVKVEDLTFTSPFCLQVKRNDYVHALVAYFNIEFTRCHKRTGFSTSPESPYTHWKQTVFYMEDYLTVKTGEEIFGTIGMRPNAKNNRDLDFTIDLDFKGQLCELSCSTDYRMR
TCR-CD3 inh: blocks the human TCR-CD3 interaction. TAMRA-labeled TCR probe fluorescence, biochemical. inhibition, % at 9.4 µM. hit rate 0.37% among 360,000;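 also: recombinant mutant TCR 2C K166C tagged with TAMRA read by polarization; 0% = receptor in buffer alone and 100% = receptor with positive control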
SIAE inh: human SIAE inhibition, primary screen; SIAE FP-Rh probe binding, fluorescence polarization; inhibition, % at 9.66 µM; hit rate 0.69% among 370,000; AID 1053197;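 active = inhibition above a cutoff: mean of compounds within the control limits plus 3 SD of those, cut at about 17% in these data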;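 also: 0% = plate median of compound wells and 100% = probe without SIAE protein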
HTRA1 inh conf: confirmation of human HTRA1 inhibitors | shares compounds with HTRA1 inhibitor | recombinant HTRA1, FP-rhodamine activity-based probe, fluorescence polarization | inhibition, % at 5.96 µM | hit rate 66% among 1,600;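 active = mean inhibition over three repeats above a set limit taken from the earlier primary screen, cut at about 37% in these data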;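 also: 0% = HTRA1 with DMSO and 100% = wells lacking HTRA1; inhibitors block probe binding so polarization drops and inhibition rises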
BSA probe FL: counter-screen for TCR-CD3 interaction inhibitors: BSA probe; TAMRA-labeled BSA probe fluorescence counterscreen; inhibition, % at 9.4 µM; shares compounds with TCR-CD3 inh; AID 652035; hit rate 10% among 1,200; in the data active = inhibition above about 23%;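 also: 0% = buffer low control and 100% = reference high control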
TCR-CD3 conf: TCR-CD3 interaction inhibition, confirmation. shares compounds with TCR-CD3 inh. TAMRA-labeled TCR probe fluorescence binding assay. inhibition, % at 9.4 µM. hit rate 48% among 1,200. AID 652036
PRMT1 inh conf: confirmation of human PRMT1 inhibitors | shares compounds with PRMT1 FP inh | recombinant His-PRMT1, activity-based probe fluorescence polarization | inhibition, % at 2.79 µM | hit rate 42% among 3,300;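 active = mean inhibition across replicates above the hit cutoff derived for the earlier primary screen, cut at about 22% in these data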
mABHD4 conf: confirmation of mouse ABHD4 inhibitors; shares compounds with ABHD4 inh; purified mABHD4, FP-Rh probe fluorescence polarization; inhibition, % at 8.92 µM; hit rate 55% among 1,800;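 active = mean inhibition across replicates above the hit cutoff set in the primary screen, cut at about 30% in these data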;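 also: 0% = wild-type ABHD4 with DMSO and 100% = catalytically dead S159A mutant with DMSO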
Starred values were filed as active, the others as inactive; nt = no result given. Rule as the data show it, unless noted: active = inhibition above about 19%; inactive = the rest.

SMILES	HTRA1 inhibitor	ABHD4 inh	PRMT1 FP inh	TCR-CD3 inh	SIAE inh	HTRA1 inh conf	mABHD4 conf	others
CCCCNC(=O)C1(C)CCCCN1C(=O)c1csnn1 (stereo unspecified)	nt	-5	0	-4	-8	nt	nt
COc1cccc(NS(=O)(=O)c2ccc3c(c2)C2C=CCC2C(c2ccc(C(=O)O)cc2)N3)c1 (stereo unspecified)	49*	28	42*	13	10	15	nt	PRMT1 inh conf=30*
Cc1c2ccccc2nc2c(F)c(NCCO)c(F)c(F)c12	67*	58*	27*	16	16	28	52*
CN1CCN(CC(O)COc2ccc(C34CC5CC(CC(C5)C3)C4)cc2)CC1 (stereo unspecified)	8	16	5	-4	-6	nt	nt
COc1ccccc1Cc1c(-c2ccc(C)cc2)nc2ccc(C)cn12	nt	-13	-6	-7	-3	nt	nt
O=C(NCCc1ccccc1)OCc1cn(-c2ccc(F)c(F)c2)nn1	nt	-6	-7	nt	-5	nt	nt
Oc1ccc(/C=N/N2CCCCC2)c(O)c1O	38*	31*	23*	7	6	33	15
COCC(=O)N1CCC(Oc2ccc(C(=O)N3CCCCC3COC)cc2)CC1 (stereo unspecified)	0	7	1	-1	6	nt	nt
NNC(=O)c1cc(O)c(O)c(O)c1	79*	36*	18	57*	6	21	6
N#C/C(N=Nc1ccccc1O)=N\Nc1ccccc1O	68*	67*	10	-8	4	71*	110*
O=C(CSc1nnnn1-c1ccc(F)cc1)c1ccc(O)c(O)c1	41*	30*	4	6	5	53*	15
COc1ccc(C2OC34CCCCC3C(C#N)(C#N)C2(C#N)C(=N)O4)cc1 (stereo unspecified)	36*	34*	14	27*	13	43*	52*	BSA probe FL=65*;TCR-CD3 conf=44*
CCN1CC(C)(C)N(C(=O)c2ccccc2)CC1(C)C	5	5	-5	-4	1	nt	nt
S=c1[nH]nc(-c2ccccc2)n1/N=C/c1cccs1	5	nt	nt	nt	nt	nt	nt
O=[N+]([O-])c1ccc(Sc2cccc[n+]2[O-])c2nonc12	81*	26	88*	4	-5	101*	nt	PRMT1 inh conf=91*
CC(C)C(C(=O)NC1CCCC1)N1CCC(O)(c2ccc(Cl)cc2)CC1 (stereo unspecified)	nt	-1	3	-8	-3	nt	nt
Cc1cc(C)c(NC(=S)N(CCN2CCCCC2)Cc2ccco2)c(C)c1	-2	-1	5	-1	10	nt	nt
Oc1ccc(/C=N/N(c2ccccc2)c2ccccc2)cc1O	57*	42*	18	1	2	97*	27
Cc1nc2ccccc2c(=O)n1/N=C/c1ccc(O)c(O)c1O	49*	44*	16	41*	12	56*	27	BSA probe FL=-10;TCR-CD3 conf=25*
COc1ccc(C)cc1N=Nc1ccc(O)c2ncccc12	86*	36*	3	-9	4	64*	39*
CCOc1ccc(CNC(=S)N/N=C\c2ccc([N+](=O)[O-])cc2)cc1	2	-2	1	5	3	nt	nt
Cc1noc(C(=O)Nc2cccc(Cl)c2)c1Cl	2	-11	3	1	-11	nt	nt
O=C(C1=C(O)C(=O)N(c2nc3ccc(Cl)cc3s2)C1c1ccco1)c1ccco1 (stereo unspecified)	39*	28	36*	18	5	-54	nt	PRMT1 inh conf=7
O=C(N/N=C/c1c(O)ccc2ccccc12)c1ccc(Br)o1	48*	38*	1	26*	12	42*	10	BSA probe FL=-13;TCR-CD3 conf=22*
CC1CCC/C(=C\Nc2ccc(O)cc2)C1=O (stereo unspecified)	39*	44*	15	24*	16	9	22	BSA probe FL=2;TCR-CD3 conf=3
SMILES	HTRA1 inhibitor	ABHD4 inh	PRMT1 FP inh	TCR-CD3 inh	SIAE inh	HTRA1 inh conf	mABHD4 conf	others
NC(=S)N/N=C/c1cccc(O)c1O	8	15	10	-7	9	nt	nt
CON(Cc1ccccc1)S(=O)(=O)c1ccccc1Br	nt	-9	-1	0	2	nt	nt
CC(C)(C)c1ccc(O)c(N=Cc2cc3c(cc2[N+](=O)[O-])OCO3)c1	39*	49*	7	17	10	9	40*
O=C1N/C(=N/NC(=O)c2cccc3ccccc23)S/C1=C\c1ccccc1OCc1ccccc1	8	5	-1	-4	2	nt	nt
COc1cccc(N=Nc2ccc(O)c3ncccc23)c1	76*	43*	-11	0	8	67*	48*
C=CCOc1c(Cl)cc(CNc2ccc(N(C)C)cc2)cc1OC	48*	40*	19	8	11	7	45*
COc1ccc(NC2CCN(C3CC(=O)N(c4ccc(F)c(Cl)c4)C3=O)CC2)cc1 (stereo unspecified)	-13	-17	2	-3	-2	nt	nt
CC1(C)CC(=O)C(C=Nc2ccc(C(=O)c3ccccc3)cc2N=CC2=C(O)CC(C)(C)CC2=O)=C(O)C1	41*	30*	77*	-8	-9	15	8	PRMT1 inh conf=0
O=C(c1ccccc1)C12COc3ccccc3C1ON=C2c1ccccc1 (stereo unspecified)	nt	5	-1	5	4	nt	nt
O=C1NC(=Nc2ccccc2Cl)S/C1=C\c1cccc([N+](=O)[O-])c1O	55*	53*	20	-8	2	58*	60*
COc1ccccc1CN1CC(C(=O)NCCn2ccc(C)n2)CCC1=O (stereo unspecified)	5	6	-1	3	16	nt	nt
COC(=O)[C@]12C[C@H](CC(=O)NCc3cccc(C(F)(F)F)c3)C(=O)N(Cc3ccco3)C1=C[C@H](C(C)(C)C)O[C@@H]2C	nt	-10	3	nt	3	nt	nt
CCCC#Cc1ccc2c(c1)COc1c3ccccc3nn1-2	-11	5	3	0	-4	nt	nt
O=C1C=C(c2c(O)ccc3ccccc23)c2ccccc2C1=O	46*	52*	41*	4	8	48*	55*	PRMT1 inh conf=40*

Screens as filed in PubChem.
